Measured values gathered from unrelated publications.
Lines come from different studies, so protocols differ.
Effect on: cell growth or viability

Compound | cell line | technique | time | IC50
CC(C(=O)NCc1ccccc1)c1cccc(C(OC(=O)NCc2ccccc2)c2ccccc2)c1 (stereo not shown) | L1210 | – | 48 h | 10 µM
C[C@@H]1C[C@@]2(N=CCS2)[C@]2(O)O[C@@H]3C[C@@]4(C=O)[C@@H](CC[C@@H]5[C@@H]4CC[C@]4(C)[C@@H](C6=CC(=O)OC6)CC[C@]54O)C[C@H]3O[C@@H]2O1 | L6 | resazurin | 72 h | 6.17 µM
COc1ccc2c(c1)NC(=O)CN2c1nc(Cl)nc2c1CCCC2 | MDA-MB-453 | MTS | 72 h | 0.256 µM
COc1cc(C(=O)c2cc3c(-c4ccccc4)c(O)ccc3o2)cc(OC)c1OC | L1210 | – | 48 h | > 50 µM
CC(C(=O)n1nnc2ccccc21)c1cccc(C(OC(=O)n2nnc3ccccc32)c2ccccc2)c1 (stereo not shown) | L1210 | – | 48 h | 38 µM
N.N.[Cl][Pt][Cl] | NCI-H460 | MTT | 72 h | 2 µM
CS(=O)(=O)c1ccc(S(=O)(=O)N2CCc3[nH]c4ccccc4c3C2)cc1 | L6 | – | – | > 250 µM
COc1ccc(N(C)c2nc(Cl)nc3cccnc23)cc1F | MDA-MB-453 | MTS | 72 h | 0.0042 µM
CC(C(=O)NC1CCCCC1)c1cccc(C(OC(=O)NC2CCCCC2)c2ccccc2)c1 (stereo not shown) | FM3A | – | 48 h | 15 µM
CCCSc1ccc2nc(NC(=O)OC)[nH]c2c1 | GISTT1 | resazurin | 72 h | 0.3 µM
COc1cc(C(=O)c2sc3ccccc3c2N)cc(OC)c1OC | L1210 | – | 48 h | 0.35 µM
CC(C(=O)N1CCCCC1)c1cccc(C(OC(=O)N2CCCCC2)c2ccccc2)c1 (stereo not shown) | L1210 | – | 48 h | 15 µM
CC(C)=CCOc1c2occc2cc2ccc(=O)oc12 | COLO 205 | MTT | 72 h | > 100 µM
CC(C(=O)NC1CCCC1)c1cccc(C(OC(=O)NC2CCCC2)c2ccccc2)c1 (stereo not shown) | L1210 | – | 48 h | 9.8 µM
Cc1n[nH]cc1-c1cc2nc([C@@H]3CC4CCN3CC4)[nH]c(=O)c2s1 | COLO 205 | MTT | – | 0.0367 µM
N.N.[Cl][Pt][Cl] | NCI-H460 | – | 48 h | 21.6 µM
COc1cc(C(=O)c2sc3c(OC)cccc3c2N)cc(OC)c1OC | L1210 | – | 48 h | 0.033 µM
C[C@@H]1C[C@H](O)[C@]2(O)O[C@@H]3C[C@@]4(C=O)[C@@H](CC[C@@H]5[C@@H]4CC[C@]4(C)[C@@H](C6=CC(=O)OC6)CC[C@]54O)C[C@H]3O[C@@H]2O1 | L6 | resazurin | 72 h | 7.5 µM
C[C@H]1O[C@@H](O[C@H]2[C@@H](O)C[C@H](O[C@H]3[C@@H](O)C[C@H](O[C@H]4CC[C@@]5(C)[C@H](CC[C@@H]6[C@@H]5C[C@@H](O)[C@]5(C)[C@@H](C7=CC(=O)OC7)CC[C@]65O)C4)O[C@@H]3C)O[C@@H]2C)C[C@H](O)[C@@H]1O | GISTT1 | resazurin | 72 h | 0.16 µM
